Data: publication PMC10847618 (Heliyon, 2024)
Where “and” joins values, the source holds several entries; their conditions need not be identical. Identical values can stand only once. Entries after “also recorded” stand apart in the source; their conditions may differ. Like-named read-outs stand apart in the source and are kept apart here. One block for each compound: values may come before it.

Legend:
[1] = system: P. falciparum CQ^S-3D7; test: Growth inhibition assay; type: cell-based, Plasmodium falciparum; details: for inhibition at 10 µM: 3D7, 10 μM; for IC50: one intra-erythrocytic cycle
[2] = molecular target: recombinant 6xHis-CDPK1 protein (rPfCDPK1) (Plasmodium falciparum, UniProt P62344); test: Microscale thermophoresis; type: binding
Chain of recombinant 6xHis-CDPK1 protein (rPfCDPK1) (P62344 whole entry): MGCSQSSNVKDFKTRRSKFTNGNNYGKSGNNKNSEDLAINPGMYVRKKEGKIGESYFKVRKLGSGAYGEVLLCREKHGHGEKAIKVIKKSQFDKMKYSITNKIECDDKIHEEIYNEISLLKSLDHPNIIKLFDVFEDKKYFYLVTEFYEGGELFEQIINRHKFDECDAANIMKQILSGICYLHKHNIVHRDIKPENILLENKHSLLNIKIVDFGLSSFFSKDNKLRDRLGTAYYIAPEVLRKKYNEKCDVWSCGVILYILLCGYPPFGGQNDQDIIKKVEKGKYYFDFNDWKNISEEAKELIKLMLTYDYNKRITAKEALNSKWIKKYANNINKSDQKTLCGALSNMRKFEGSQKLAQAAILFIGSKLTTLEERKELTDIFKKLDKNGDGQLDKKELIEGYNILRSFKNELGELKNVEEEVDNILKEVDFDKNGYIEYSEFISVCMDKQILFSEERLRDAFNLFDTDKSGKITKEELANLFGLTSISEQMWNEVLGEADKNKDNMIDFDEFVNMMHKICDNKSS
Method in brief: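 Recombinant 6xHis-PfCDPK1 (10 μM) in HEPES-NaCl (pH 7.5) with 0.05 % Tween-20 was labelled with 30 μM cysteine-reactive red maleimide dye for 30 min at RT in the dark. It was then column-purified, keeping fractions below 1000 fluorescence counts. Test compound was serially titrated (4.8 nM–80 μM or 2.4 nM–40 μM) against constant labelled protein and premixed 10 min at RT in the dark. MST was run at RT, 20 % LED and 40 % MST power.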

[3] = molecular target: rPfCDPK1 (Plasmodium falciparum, UniProt P62344); test: In vitro kinase assay; type: biochemical
Chain of rPfCDPK1 (P62344 whole entry): as above
Method in brief: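 100 ng 6xHis-CDPK1 per reaction in 100 mM Tris-Cl pH 7.4, 50 mM MgCl2, 2.5 mM DTT, 2.5 mM MnCl2, with or without Ca2+ (2.5 mM EGTA). Dephosphorylated bovine casein substrate. Enzyme pre-incubated with test compound (1 or 5 µM) for 20 min at RT. ATP-started reaction run 1 h at 30 °C. ADP formation read by ADP-Glo luminescence.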

[4] = system: mammalian kinome (HepG2 lysate); test: In vitro kinase assay with HepG2 lysate; type: biochemical, human; details: HepG2 cytosolic fraction; 1 and 5 μM
Method in brief: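 HepG2 cells (10^7) were lysed for 1 h at 4 °C in 20 mM Tris (pH 7.7), 0.5 % NP-40, 200 mM NaCl, 50 mM NaF, 0.2 mM orthovanadate, protease inhibitors and 0.1 % 2-mercaptoethanol. The lysate was spun at 13,000 rpm for 10 min. Kinase activity of the supernatant was measured by ADP-Glo luminescence with test compound at 1 and 5 μM.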

[5] = system: P. falciparum CQ^R-RKL-9; test: Growth inhibition assay; type: cell-based, Plasmodium falciparum
[6] = system: CQ^S-3D7 P. falciparum; test: Growth progression analysis / blood stage-specific effect; type: cell-based, Plasmodium falciparum
[7] = system: hemozoin in synchronized ring-stage parasites; test: Hemozoin assay; type: cell-based, Plasmodium falciparum; details: 10 μM; 30 h
Method in brief: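 P. falciparum cultures were synchronized at ring stage, held at 6 % parasitemia, and treated with test compound for 30 h in triplicate. Cells were then treated with 2.5 % SDS in 0.1 M sodium bicarbonate (pH 8.8) for 10 min at RT and centrifuged. The pellet was resuspended in 5 % SDS/50 mM NaOH for 30 min. Monomeric heme was read as A405 minus A750.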

[8] = Hemolytic activity; type: cell-based, human; details: human, red blood cell suspension (10 %, v/v), pH 7.4
Method in brief: (§1)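 Washed human RBCs (10 %, v/v) were resuspended in PBS (pH 7.4) and incubated with test compound at 1.5–800 μM for 1 h at 37 °C. After centrifugation, supernatant absorbance was read at 415 nm. RBCs treated with 1 % (v/v) Triton X-100 were the positive control. Run in triplicate.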

[9] = system: human RBCs; test: Hemolytic activity; type: cell-based; details: 1.5–800 μM
Method in brief: as §1

[10] = MTT cytotoxicity assay; type: cell-based, human; details: human, HEK293 cells
Method in brief: (§2)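 Cells were seeded in DMEM with 10 % FBS (HEK293 2 × 10^4 per well; HepG2 10^4 per well) and incubated overnight at 37 °C in 5 % CO2. Test compound was added at 2.5–600 μM (HEK293) or 2–500 μM (HepG2) for 24 h at 37 °C, with untreated cells as control. MTT was added (stock 5 mg/mL in PBS), formazan was dissolved in DMSO, and absorbance read at 570 nm. Run in triplicate.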

[11] = system: HEK293 cells; test: MTT cytotoxicity assay; type: cell-based, human; details: HEK293; 2.5–600 μM
Method in brief: as §2

[12] = MTT cytotoxicity assay; type: cell-based, human; details: human, HepG2 cells
Method in brief: as §2

[13] = system: HepG2 cells; test: MTT cytotoxicity assay; type: cell-based, human; details: HepG2; 2–500 μM
Method in brief: as §2

[14] = system: PfCDPK1; details: cited from earlier work
[15] = system: P. falciparum CQ^S-3D7; details: stated IC50 of the standard drug, used as positive control; ref not given; cited from earlier work
[16] = Plasmodium falciparum, CQ^S-3D7
[17] = Plasmodium falciparum, 3D7, CQ^S-3D7

SMILES: O=C(/C=C/c1cn(Cc2cn(-c3ccnc4cc(Cl)ccc34)nn2)c2ccccc12)c1cccc(Br)c1 [7f, (E)-1-(3-bromophenyl)-3-(1-((1-(7-chloroquinolin-4-yl)-1H-1,2,3-triazol-4-yl)methyl)-1H-indol-3-yl)prop-2-en-1-one]
inhibition at 10 µM [1, 16]: > 50%

SMILES: O=C(/C=C/c1cn(Cc2cn(-c3ccnc4cc(Cl)ccc34)nn2)c2ccccc12)c1ccccc1Cl [7h, (E)-1-(2-chlorophenyl)-3-(1-((1-(7-chloroquinolin-4-yl)-1H-1,2,3-triazol-4-yl)methyl)-1H-indol-3-yl)prop-2-en-1-one]
inhibition at 10 µM [1, 16]: > 50%

Kd [2]: 17300 nM
PI of PfCDPK1 (inhibition of phosphorylation activity) ([3]; 1 μM): 71.9%
SMILES: COc1ccccc1C(=O)/C=C/c1cn(Cc2cn(-c3ccnc4cc(Cl)ccc34)nn2)c2ccccc12 [7l, (E)-3-(1-((1-(7-chloroquinolin-4-yl)-1H-1,2,3-triazol-4-yl)methyl)-1H-indol-3-yl)-1-(2-methoxyphenyl)prop-2-en-1-one]
IC50 [1, 17]: 2400 nM
inhibition of host kinase activity in words [4]: no inhibition of the host kinase activity

SMILES: COc1ccc(C(=O)/C=C/c2cn(Cc3cn(-c4ccnc5cc(Cl)ccc45)nn3)c3ccccc23)cc1 [7n, (E)-3-(1-((1-(7-chloroquinolin-4-yl)-1H-1,2,3-triazol-4-yl)methyl)-1H-indol-3-yl)-1-(4-methoxyphenyl)prop-2-en-1-one]
inhibition at 10 µM [1, 16]: > 50%

SMILES: O=C(/C=C/c1cn(Cc2cn(-c3ccnc4cc(Cl)ccc34)nn2)c2ccccc12)c1cccs1 [7p, (E)-3-(1-((1-(7-chloroquinolin-4-yl)-1H-1,2,3-triazol-4-yl)methyl)-1H-indol-3-yl)-1-(thiophen-2-yl)prop-2-en-1-one]
inhibition at 10 µM [1, 16]: > 50%

SMILES: Cc1ccccc1C(=O)/C=C/c1cn(Cc2cn(-c3ccnc4cc(Cl)ccc34)nn2)c2ccccc12 [7r, (E)-3-(1-((1-(7-chloroquinolin-4-yl)-1H-1,2,3-triazol-4-yl)methyl)-1H-indol-3-yl)-1-o-tolylprop-2-en-1-one]
IC50 ([1]; CQ^S-3D7): 1800 nM
inhibition at 10 µM [1, 16]: > 50%
IC50 [1, 17]: 3500 nM
IC50 ([5]; CQ^R-RKL-9, one intra-erythrocytic cycle): 2700 nM
Resistance Index (RI) ([5]; IC50 CQ^R-RKL-9/CQ^S-3D7): 1.49
intra-erythrocytic progression: stage affected [6]: effective against the mature stages of the parasite
growth progression, morphology ([6]; ring stage treated at IC50 concentration, 40 and 56 h post-treatment): stuck at the trophozoite stage with altered morphology
free monomeric heme (control-free heme) [7]: 48.8% and 48%
hemolysis at 1 h, 50 µM [8]: 2.3%
hemolysis at 1 h, 800 µM [8]: 5.9%
hemolytic activity in words [9]: no significant lysis; also recorded: no apparent hemolytic activity
viability at 24 h, 100 µM [10]: > 90%
cytotoxicity in words [11]: non-cytotoxic
viability at 24 h, 100 µM [12]: > 90%
cytotoxicity in words [13]: non-cytotoxic
Kd [2]: 7200 nM
inhibition at 1 µM ([3]; read-out: PI of PfCDPK1 (inhibition of phosphorylation activity), 1 μM): 45.5%
inhibition at 5 µM ([3]; read-out: PI of PfCDPK1 (inhibition of phosphorylation activity), 5 μM): 43.8%
inhibition of host kinase activity in words [4]: no inhibition of the host kinase activity; also recorded: no inhibitory effect on the human kinome; also recorded: no inhibitory effect on the human kinases

SMILES: CCCCCC(=O)NCCc1c[nH]c2ccccc12 [A, N-[2-(1H-indol-3-yl)ethyl]hexanamide]
PfCDPK1 inhibition potency in words [14]: sub-micromolar potency

SMILES: CCN(CC)CCCC(C)Nc1ccnc2cc(Cl)ccc12 (stereo not drawn) [CQ, chloroquine]
IC50 [15]: 25 nM

SMILES: O=Cc1cn(Cc2cn(-c3ccnc4cc(Cl)ccc34)nn2)c2ccccc12 [compound 9, 1-((1-(7-chloroquinolin-4-yl)-1H-1,2,3-triazol-4-yl)methyl)-1H-indole-3-carbaldehyde]
growth inhibition in words ([1]; at the tested concentration, CQ^S 3D7): poor inhibition; also recorded: not a good inhibitor
